Test results published in ChEMBL document CHEMBL1148324 (J Med Chem, 2004).

Key:
[1] = target: T1, Sulfonylurea receptors; K-ATP channels (Homo sapiens, UniProt O60706+Q09428+Q14654+Q15842); experiment: (§1) Evaluated for K-ATP activity in terms of change in membrane potential through guinea pig bladder assay; assay type: functional, Cavia porcellus; settings: target entry is the homologue from another species
[2] = target: T1, Sulfonylurea receptors; K-ATP channels; experiment: Evaluated for K-ATP activity in terms of stable twitch response through field-stimulated landrace pig detrusor assay; assay type: functional, Sus scrofa; settings: target entry is the homologue from another species
[3] = target: T1, Sulfonylurea receptors; K-ATP channels; experiment: Evaluated for K-ATP activity as in vitro bladder relaxation in spontaneous Landrace pig detrusor strips (SLPD); assay type: functional, Sus scrofa; settings: target entry is the homologue from another species
How it was run: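 Bladder strips taken near the trigonal region of Landrace pig bladder, contracting spontaneously (myogenic, no cholinergic component). Test agents added at increasing concentrations; the read-out is the reduction in area under the contraction curve.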

[4] = target: T1, Sulfonylurea receptors; K-ATP channels; experiment: Evaluated for K-ATP activity as stable twitch response through field-stimulated landrace pig detrusor assay (FSLPD); assay type: functional, Sus scrofa; settings: target entry is the homologue from another species
[5] = Selectivity expressed as the ratio of pEC50 (SLPD) and pEC50 (FSLPD); assay type: functional
Sus scrofa [6] = species: Sus scrofa; experiment: Evaluated for change in heart rate from baseline at a plasma concentration of 95 nM in pigs; assay type: functional
How it was run: (§2)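 Conscious female Landrace/Yorkshire swine (~12 weeks, 14–20 kg), urethra obstructed with a 7.5 mm silver omega ring, telemeterized, held in a restraint cage with ear venous catheters. After a 30 min baseline, increasing doses are given i.v. (3 min infusion) at 30 min intervals. Plasma is sampled 15 min after each dose for LC/MS. MAP and HR are averaged in 5 min bins over each 30 min period, expressed as % change from baseline; n = 2–4.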

Sus scrofa [7] = species: Sus scrofa; experiment: Evaluated for change in mean arterial pressure from baseline at a plasma concentration of 1.9 nM in pigs; assay type: functional; how it was run: as §2
Sus scrofa [8] = species: Sus scrofa; experiment: Evaluated for change in heart rate from baseline at a plasma concentration of 1.9 nM in pigs; assay type: functional; how it was run: as §2
Sus scrofa [9] = species: Sus scrofa; experiment: Evaluated for change in mean arterial pressure from baseline at a plasma concentration of 24 nM in pigs; assay type: functional; how it was run: as §2
Sus scrofa [10] = species: Sus scrofa; experiment: Evaluated for change in mean arterial pressure from baseline at a plasma concentration of 95 nM in pigs; assay type: functional; how it was run: as §2
Sus scrofa [11] = species: Sus scrofa; experiment: Evaluated for change in heart rate from baseline at a plasma concentration of 24 nM in pigs; assay type: functional; how it was run: as §2
[12] = target: Sulfonylurea receptors; K-ATP channels (UniProt Q14654+O60706+Q09428+Q15842); experiment: as §1; assay type: functional, Cavia porcellus; settings: target entry is the homologue from another species
Sulfonylurea receptors; K-ATP channels (UniProt Q14654+O60706+Q09428+Q15842), sequence (Q14654 whole entry): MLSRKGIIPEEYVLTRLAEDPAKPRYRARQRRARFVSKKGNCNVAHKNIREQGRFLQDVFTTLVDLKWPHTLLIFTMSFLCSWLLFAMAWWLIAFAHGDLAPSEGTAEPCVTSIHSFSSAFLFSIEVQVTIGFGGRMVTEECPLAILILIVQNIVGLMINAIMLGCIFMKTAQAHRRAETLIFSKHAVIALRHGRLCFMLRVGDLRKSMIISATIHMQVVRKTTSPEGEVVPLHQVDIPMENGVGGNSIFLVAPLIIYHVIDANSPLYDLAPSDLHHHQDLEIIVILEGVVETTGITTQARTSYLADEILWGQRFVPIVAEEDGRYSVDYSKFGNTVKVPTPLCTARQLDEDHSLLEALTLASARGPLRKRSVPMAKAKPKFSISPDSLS
Sulfonylurea receptors; K-ATP channels (UniProt Q14654+O60706+Q09428+Q15842), sequence (O60706 whole entry): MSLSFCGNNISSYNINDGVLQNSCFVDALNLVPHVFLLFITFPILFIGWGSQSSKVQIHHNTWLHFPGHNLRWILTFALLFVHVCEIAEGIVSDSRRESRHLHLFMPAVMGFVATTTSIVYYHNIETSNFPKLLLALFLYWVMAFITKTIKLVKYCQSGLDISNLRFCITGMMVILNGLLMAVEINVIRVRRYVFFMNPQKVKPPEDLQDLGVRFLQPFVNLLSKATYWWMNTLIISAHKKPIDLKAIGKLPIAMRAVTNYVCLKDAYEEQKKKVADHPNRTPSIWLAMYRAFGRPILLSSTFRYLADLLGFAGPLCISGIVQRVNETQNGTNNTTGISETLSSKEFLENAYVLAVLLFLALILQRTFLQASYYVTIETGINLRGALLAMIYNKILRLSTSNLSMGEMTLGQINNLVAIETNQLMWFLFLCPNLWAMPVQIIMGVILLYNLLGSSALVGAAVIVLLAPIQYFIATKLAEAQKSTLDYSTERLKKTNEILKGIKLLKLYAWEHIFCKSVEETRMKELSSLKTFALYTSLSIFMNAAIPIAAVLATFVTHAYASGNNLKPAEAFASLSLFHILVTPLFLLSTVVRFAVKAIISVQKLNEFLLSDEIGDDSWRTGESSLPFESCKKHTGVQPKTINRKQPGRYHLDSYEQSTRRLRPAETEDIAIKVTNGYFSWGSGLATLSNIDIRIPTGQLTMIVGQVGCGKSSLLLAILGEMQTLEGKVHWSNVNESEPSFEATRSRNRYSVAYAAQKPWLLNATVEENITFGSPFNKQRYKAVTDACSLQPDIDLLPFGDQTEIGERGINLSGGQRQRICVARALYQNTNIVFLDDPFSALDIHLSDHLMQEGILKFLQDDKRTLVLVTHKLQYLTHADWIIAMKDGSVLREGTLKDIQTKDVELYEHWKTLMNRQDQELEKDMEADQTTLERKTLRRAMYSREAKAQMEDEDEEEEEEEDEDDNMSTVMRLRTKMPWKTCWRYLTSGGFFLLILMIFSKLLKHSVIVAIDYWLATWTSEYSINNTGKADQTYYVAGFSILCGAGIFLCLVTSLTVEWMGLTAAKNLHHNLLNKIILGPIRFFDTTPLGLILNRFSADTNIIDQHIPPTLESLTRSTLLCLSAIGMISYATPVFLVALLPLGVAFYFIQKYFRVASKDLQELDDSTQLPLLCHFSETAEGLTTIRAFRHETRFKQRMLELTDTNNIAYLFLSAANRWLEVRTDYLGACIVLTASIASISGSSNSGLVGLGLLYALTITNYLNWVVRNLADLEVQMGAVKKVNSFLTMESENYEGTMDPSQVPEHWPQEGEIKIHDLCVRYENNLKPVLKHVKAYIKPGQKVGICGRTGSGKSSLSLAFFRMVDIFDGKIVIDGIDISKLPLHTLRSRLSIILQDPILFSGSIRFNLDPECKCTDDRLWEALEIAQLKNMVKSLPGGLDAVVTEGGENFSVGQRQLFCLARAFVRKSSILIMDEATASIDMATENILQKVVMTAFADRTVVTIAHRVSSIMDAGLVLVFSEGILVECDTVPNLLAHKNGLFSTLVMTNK
Sulfonylurea receptors; K-ATP channels (UniProt Q14654+O60706+Q09428+Q15842), sequence (Q09428 whole entry): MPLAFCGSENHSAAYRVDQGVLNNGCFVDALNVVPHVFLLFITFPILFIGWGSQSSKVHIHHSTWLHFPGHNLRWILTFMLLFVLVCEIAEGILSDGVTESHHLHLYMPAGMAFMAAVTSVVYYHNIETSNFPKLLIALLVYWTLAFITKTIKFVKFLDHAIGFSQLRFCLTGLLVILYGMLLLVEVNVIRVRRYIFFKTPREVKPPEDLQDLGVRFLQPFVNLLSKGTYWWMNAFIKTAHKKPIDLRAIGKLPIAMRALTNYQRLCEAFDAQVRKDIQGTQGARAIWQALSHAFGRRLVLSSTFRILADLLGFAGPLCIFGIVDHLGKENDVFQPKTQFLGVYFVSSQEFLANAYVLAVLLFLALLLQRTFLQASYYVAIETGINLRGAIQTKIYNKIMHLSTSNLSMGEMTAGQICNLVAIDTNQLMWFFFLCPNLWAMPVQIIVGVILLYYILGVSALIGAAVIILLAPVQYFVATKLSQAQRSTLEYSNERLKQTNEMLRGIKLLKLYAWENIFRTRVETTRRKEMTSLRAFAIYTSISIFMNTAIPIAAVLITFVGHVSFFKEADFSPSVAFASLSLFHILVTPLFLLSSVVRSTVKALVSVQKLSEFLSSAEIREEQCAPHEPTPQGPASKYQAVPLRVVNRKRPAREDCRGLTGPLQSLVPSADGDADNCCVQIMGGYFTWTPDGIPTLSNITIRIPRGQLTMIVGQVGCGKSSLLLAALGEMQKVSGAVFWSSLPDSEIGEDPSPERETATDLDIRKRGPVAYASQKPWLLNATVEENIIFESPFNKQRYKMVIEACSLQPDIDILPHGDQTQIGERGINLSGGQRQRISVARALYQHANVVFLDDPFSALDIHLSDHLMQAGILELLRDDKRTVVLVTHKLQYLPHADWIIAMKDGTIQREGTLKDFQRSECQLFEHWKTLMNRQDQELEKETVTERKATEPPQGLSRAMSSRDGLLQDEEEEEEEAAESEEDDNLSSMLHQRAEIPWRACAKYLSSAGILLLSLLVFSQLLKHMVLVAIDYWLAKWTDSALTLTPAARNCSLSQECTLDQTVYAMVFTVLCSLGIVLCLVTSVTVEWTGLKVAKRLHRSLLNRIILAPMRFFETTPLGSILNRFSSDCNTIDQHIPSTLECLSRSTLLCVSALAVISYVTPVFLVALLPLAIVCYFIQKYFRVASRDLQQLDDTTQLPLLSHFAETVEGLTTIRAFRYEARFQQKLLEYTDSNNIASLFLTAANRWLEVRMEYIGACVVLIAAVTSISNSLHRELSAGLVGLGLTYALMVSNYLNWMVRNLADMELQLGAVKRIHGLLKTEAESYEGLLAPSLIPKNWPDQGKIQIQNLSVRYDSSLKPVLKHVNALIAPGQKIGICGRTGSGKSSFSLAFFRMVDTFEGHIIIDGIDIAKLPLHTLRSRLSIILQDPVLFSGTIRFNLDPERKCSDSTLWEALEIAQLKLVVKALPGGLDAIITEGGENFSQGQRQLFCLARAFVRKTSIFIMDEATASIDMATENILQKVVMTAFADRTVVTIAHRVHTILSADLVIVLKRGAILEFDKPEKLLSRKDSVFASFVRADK
Sulfonylurea receptors; K-ATP channels (UniProt Q14654+O60706+Q09428+Q15842), sequence (Q15842 whole entry): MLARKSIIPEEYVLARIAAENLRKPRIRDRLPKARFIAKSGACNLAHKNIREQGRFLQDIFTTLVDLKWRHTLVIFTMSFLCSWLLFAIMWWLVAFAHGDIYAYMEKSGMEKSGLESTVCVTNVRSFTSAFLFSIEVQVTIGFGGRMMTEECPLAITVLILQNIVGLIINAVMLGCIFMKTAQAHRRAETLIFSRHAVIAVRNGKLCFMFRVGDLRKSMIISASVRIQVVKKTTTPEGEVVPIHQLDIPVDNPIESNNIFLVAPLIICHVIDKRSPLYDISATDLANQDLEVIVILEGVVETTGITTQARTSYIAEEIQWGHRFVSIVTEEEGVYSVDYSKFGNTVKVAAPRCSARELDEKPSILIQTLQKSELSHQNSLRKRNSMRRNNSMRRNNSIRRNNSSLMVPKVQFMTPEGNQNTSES

Sus scrofa [13] = species: Sus scrofa; experiment: Evaluated for change in mean arterial pressure from baseline at a plasma concentration of 12 nM in pigs; assay type: functional; how it was run: as §2
Sus scrofa [14] = species: Sus scrofa; experiment: Evaluated for change in heart rate from baseline at a plasma concentration of 44 nM in pigs; assay type: functional; how it was run: as §2
Sus scrofa [15] = species: Sus scrofa; experiment: Evaluated for change in heart rate from baseline at a plasma concentration of 167 nM in pigs; assay type: functional; how it was run: as §2
Sus scrofa [16] = species: Sus scrofa; experiment: Evaluated for change in heart rate from baseline at a plasma concentration of 12 nM in pigs; assay type: functional; how it was run: as §2
Sus scrofa [17] = species: Sus scrofa; experiment: Evaluated for change in mean arterial pressure from baseline at a plasma concentration of 167 nM in pigs; assay type: functional; how it was run: as §2
Sus scrofa [18] = species: Sus scrofa; experiment: Evaluated for change in mean arterial pressure from baseline at a plasma concentration of 44 nM in pigs; assay type: functional; how it was run: as §2

Structure (SMILES) | EC50 [1] [nM] | EC50 [2] [nM] | further results
C=Cc1cc([C@H]2C3=C(CCCC3=O)NC3=C2S(=O)(=O)CC3)ccc1F | 1350 | 2450 | 
O=C1CCCC2=C1[C@H](c1ccc3nonc3c1)C1=C(CCS1(=O)=O)N2 | 214 | 2340 | 
CC(=O)c1cc([C@H]2C3=C(CCCC3=O)NC3=C2S(=O)(=O)CC3)ccc1F | 1050 |  | 
Cc1ccc([C@H]2C3=C(CCCC3=O)NC3=C2S(=O)(=O)CC3)cc1Br | 182 | 110 | 
CC1(C)CC(=O)C2=C(C1)NC1=C([C@H]2c2ccc(F)c(Br)c2)S(=O)(=O)CC1 | 7080 |  | 
N#Cc1cc([C@H]2C3=C(CCCC3=O)NC3=C2S(=O)(=O)CC3)ccc1F | 468 |  | 
CCC(C)(C)NC(=NC#N)Nc1cccnc1 | 44.7 | 85.1 | EC50 [3]: 21.9 nM
CC1(C)CCC(=O)C2=C1NC1=C([C@@H]2c2ccc(F)c(Br)c2)S(=O)(=O)CC1 | > 10000 |  | 
O=C1CCCC2=C1[C@@H](c1ccc(F)c(Br)c1)C1=C(CCS1(=O)=O)N2 | 43.7 |  | EC50 [4]: 69.2 nM; Selectivity [5]: 5.5; EC50 [3]: 12.6 nM
O=C1CCC2=C1[C@@H](c1ccc(F)c(Br)c1)C1=C(CCCS1(=O)=O)N2 | 52.5 | 282 | 
CC1(C)CC(=O)C2=C(C1)NC1=C([C@@H]2c2ccc(F)c(Br)c2)S(=O)(=O)CC1 | 17800 |  | 
O=C1CCCC2=C1[C@H](c1ccc(Cl)c(Cl)c1)C1=C(CCS1(=O)=O)N2 | 269 | 331 | 
O=C1CCCC2=C1[C@H](c1ccc(Cl)c(F)c1)C1=C(CCS1(=O)=O)N2 | 1320 |  | 
O=C1CCCC2=C1[C@H](c1ccc(C(F)(F)F)c(Br)c1)C1=C(CCS1(=O)=O)N2 | 219 | 9550 | 
O=C1CCC2=C1C(c1cc(Br)cs1)C1=C(CCS1(=O)=O)N2 (stereo not drawn) | 741 |  | 
N#Cc1ccnc(C2C3=C(CCC3=O)NC3=C2S(=O)(=O)CC3)c1 (stereo not drawn) | > 10000 |  | 
O=C1CCCC2=C1[C@H](c1ccc(F)c(-c3ccccc3)c1)C1=C(CCS1(=O)=O)N2 | 12000 |  | 
O=C1CCC2=C1C(c1ccc(F)c(Br)c1)C1=C(CCCCS1(=O)=O)N2 (stereo not drawn) | 2240 | 11700 | 
O=C1CCC2=C1C(c1csc([N+](=O)[O-])c1)C1=C(CCS1(=O)=O)N2 (stereo not drawn) | 240 | 661 | 
O=C1CCCC2=C1C(c1ccc(F)c(Br)c1)C1=C(CCCS1(=O)=O)N2 (single isomer, unassigned; (+)) | 1200 | 6760 | 
CC(=O)C1=C(C)NC2=C(C1c1ccc(F)c(Br)c1)S(=O)(=O)CCC2 (stereo not drawn) | 214 | 794 | 
CC1(C)CCC(=O)C2=C1NC1=C([C@H]2c2ccc(F)c(Br)c2)S(=O)(=O)CC1 | 631 | 2690 | 
Cc1ccc([C@H]2C3=C(CCCC3=O)NC3=C2S(=O)(=O)CC3)cc1S(C)(=O)=O | > 10000 |  | 

Structure (SMILES) | EC50 [1] [nM] | EC50 [2] [nM] | further results
N#Cc1cccc([C@H]2C3=C(CCCC3=O)NC3=C2S(=O)(=O)CC3)c1 | 5890 | 12900 | 
CC1(C)CCC2=C(C1=O)[C@@H](c1ccc(F)c(Br)c1)C1=C(CCS1(=O)=O)N2 | 107 | 977 | 
N#Cc1cccc(C2C3=C(CCCC3=O)NC3=C2C(=O)CCC3)c1 |  | 9770 | 
O=C1CCC2=C1[C@@H](c1ccc(F)c(Br)c1)C1=C(CCS1(=O)=O)N2 | 33.1 | 30.9 | 
CCc1cc(C#N)ccc1Nc1c(N[C@H](C)C(C)(C)C)c(=O)c1=O | 251 | 676 | Selectivity [5]: 6.6; EC50 [3]: 102 nM
O=S1(=O)CCCC2=C1C(c1ccc(F)c(Br)c1)C1=C(CCCS1(=O)=O)N2 | 3160 | 11700 | 
O=C1CCCC2=C1[C@H](c1ccc(F)c(Br)c1)C1=C(CCS1(=O)=O)N2 | 123 | 234 | Delta HR (Sus scrofa [6]): 56%; Delta MAP (Sus scrofa [7]): -5.4%; Delta HR (Sus scrofa [8]): 6.2%; Delta MAP (Sus scrofa [9]): -6.9%; Selectivity [5]: 10; Delta MAP (Sus scrofa [10]): -27%; EC50 [3]: 22.9 nM; Delta HR (Sus scrofa [11]): 3.5%
O=C1CCCC2=C1[C@H](c1ccc(F)c(Cl)c1)C1=C(CCS1(=O)=O)N2 | 138 | 214 | 
O=C1CCCC2=C1[C@H](c1cccc(Br)c1)C1=C(CCS1(=O)=O)N2 | 1510 |  | 
Cc1ccc([C@H]2C3=C(CCCC3=O)NC3=C2S(=O)(=O)CC3)cc1I | 21.9 | 309 | 
CCOC(=O)C1=C(C)NC2=C(C1c1ccc(F)c(Br)c1)S(=O)(=O)CC2 (stereo not drawn) | 501 |  | 
O=C1CCCC2=C1[C@H](c1cc(Br)ccc1O)C1=C(CCS1(=O)=O)N2 | 575 | 20400 | 
O=C1CCCC2=C1[C@H](c1ccc(Br)c(Br)c1)C1=C(CCS1(=O)=O)N2 | 55 | 537 | 
O=S1(=O)CCC2=C1C(c1ccc(F)c(Br)c1)C1=C(CCS1(=O)=O)N2 | 339 | 269 | 
O=C1CCC2=C1C(c1ccc([N+](=O)[O-])s1)C1=C(CCS1(=O)=O)N2 (stereo not drawn) |  | 479 | Log EC50 [12]: -6.82
O=C1CCC2=C1C(c1ccc(Br)s1)C1=C(CCS1(=O)=O)N2 (stereo not drawn) | 1860 |  | 
Cc1ccc([C@H]2C3=C(CCCC3=O)NC3=C2S(=O)(=O)CC3)cc1[N+](=O)[O-] | 282 | 537 | 
O=C1CCCC2=C1[C@H](c1cc(Cl)c(Cl)cc1CO)C1=C(CCS1(=O)=O)N2 | 61700 |  | 
CC1=C(C(=O)O)C(c2ccc(F)c(Br)c2)C2=C(CCS2(=O)=O)N1 (stereo not drawn) | 1820 | 8710 | 
O=C1CCCC2=C1[C@H](c1ccc(F)c(C(F)(F)F)c1)C1=C(CCS1(=O)=O)N2 | 155 | 977 | 
CSc1cc([C@H]2C3=C(CCCC3=O)NC3=C2S(=O)(=O)CC3)ccc1F | 2570 |  | 
O=C1CCCC2=C1[C@H](c1ccc(F)c(I)c1)C1=C(CCS1(=O)=O)N2 | 28.2 | 447 | 
O=C1CCCC2=C1[C@H](c1ccc3nsnc3c1)C1=C(CCS1(=O)=O)N2 | 2400 |  | 

Structure (SMILES) | EC50 [1] [nM] | EC50 [2] [nM] | further results
N#Cc1cc(C2C3=C(CCC3=O)NC3=C2S(=O)(=O)CC3)ccn1 (stereo not drawn) | 3160 |  | 
O=C1CCC2=C1C(c1cncc([N+](=O)[O-])c1)C1=C(CCS1(=O)=O)N2 (stereo not drawn) | > 10000 |  | 
O=S1(=O)CCC2=C1C(c1ccc(F)c(Br)c1)C=C(C(F)(F)F)N2 (stereo not drawn) | 447 | 2240 | 
CC1(C)CCC2=C(C1=O)[C@H](c1ccc(F)c(Br)c1)C1=C(CCS1(=O)=O)N2 | 83.2 | 5620 | 
CC1(C)Oc2ccc(C#N)cc2[C@H](N2CCCC2=O)[C@H]1O (single isomer, unassigned) [(-)-CROMAKALIM] |  |  | Delta MAP (Sus scrofa [13]): -6.3%; Delta HR (Sus scrofa [14]): 38%; Delta HR (Sus scrofa [15]): 47%; Delta HR (Sus scrofa [16]): 13%; Delta MAP (Sus scrofa [17]): -33%; Delta MAP (Sus scrofa [18]): -12%
CCOC(=O)C1=C(C(F)(F)F)NC2=C(C1c1ccc(F)c(Br)c1)S(=O)(=O)CC2 (stereo not drawn) | > 10000 |  | 
O=C1CCCC2=C1[C@H](c1ccc(F)c(-c3cccs3)c1)C1=C(CCS1(=O)=O)N2 | > 10000 |  | 
O=C1CCCC2=C1[C@H](c1ccc(Br)cc1)C1=C(CCS1(=O)=O)N2 | > 10000 |  | 
CCc1ccc([C@H]2C3=C(CCCC3=O)NC3=C2S(=O)(=O)CC3)cc1[N+](=O)[O-] | 2290 |  | 
O=C1CCCC2=C1C(c1ccc(F)c(Br)c1)C1=C(CCCCS1(=O)=O)N2 (stereo not drawn) | 3310 |  | 
O=C1CCCC2=C1C(c1ccc(F)c(Br)c1)C1=C(CCCS1(=O)=O)N2 (stereo in doubt; 17(-)) | 38 | 363 | 
O=C1CCC2=C1[C@H](c1ccc(F)c(Br)c1)C1=C(CCS1(=O)=O)N2 | 575 | 339 | 
N#Cc1cccc(C2C3=C(CCC3=O)NC3=C2S(=O)(=O)CC3)n1 (stereo not drawn) | > 10000 |  | 
O=C1CCCC2=C1[C@H](c1ccc(Cl)c(Br)c1)C1=C(CCS1(=O)=O)N2 | 25.7 | 724 | 
O=C1CCCC2=C1[C@H](c1ccc(F)c(-c3cccnc3)c1)C1=C(CCS1(=O)=O)N2 | > 10000 |  | 
O=C1CCCC2=C1[C@H](c1cc(Br)c(F)cc1O)C1=C(CCS1(=O)=O)N2 | 209 | 676 | 
O=C1CCCC2=C1[C@H](c1ccc(F)c(-c3ccco3)c1)C1=C(CCS1(=O)=O)N2 | 214 | 1700 | 
CC1=C(C#N)C(c2ccc(F)c(Br)c2)C2=C(CCS2(=O)=O)N1 (stereo not drawn) | 27.5 |  | 
O=C1CCCC2=C1[C@H](c1ccc(F)c(F)c1)C1=C(CCS1(=O)=O)N2 | 2040 |  | 
COC(=O)C1=C(C)NC2=C(C1c1ccc(F)c(Br)c1)S(=O)(=O)CC2 (stereo not drawn) | 53.7 |  | 
O=C1CCC2=C1[C@H](c1ccc(F)c(Br)c1)C1=C(CCCS1(=O)=O)N2 | 14800 | 26300 | 
Cc1cc([C@H]2C3=C(CCCC3=O)NC3=C2S(=O)(=O)CC3)ccc1F | 2820 |  | 
